This note sets out measurements from PMC11439047 (Nature Communications, 2024).

Numbering of substitutions follows the chain as printed.

One test addresses T1, P2X1 receptor E122A (Homo sapiens, UniProt P51575, E122A).
T1 sequence (P51575 1-399 E122A): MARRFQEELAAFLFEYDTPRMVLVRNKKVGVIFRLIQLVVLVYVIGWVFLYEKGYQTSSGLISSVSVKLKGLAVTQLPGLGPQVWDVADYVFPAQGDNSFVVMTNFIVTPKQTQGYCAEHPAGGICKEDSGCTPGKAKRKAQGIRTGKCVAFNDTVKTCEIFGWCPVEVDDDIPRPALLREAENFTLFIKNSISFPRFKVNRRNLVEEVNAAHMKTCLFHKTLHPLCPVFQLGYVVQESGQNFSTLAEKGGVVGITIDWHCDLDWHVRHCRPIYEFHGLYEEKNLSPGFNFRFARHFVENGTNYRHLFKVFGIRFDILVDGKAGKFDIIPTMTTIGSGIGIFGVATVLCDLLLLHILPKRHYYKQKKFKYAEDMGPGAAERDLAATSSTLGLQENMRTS
Briefly: Calcium ion influx assay. The test is classed as cell-based. In outline: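 Tetracycline-induced (150 ng/mL, 2 days) stable HEK293 Flp-In T-REx cells at 15,000 cells/well, loaded with Fluo-8 for 1 h at 37 °C in probenecid-containing HEPES buffer, pH 7.4. Then 30 min buffer incubation, 20 s baseline, agonist addition and 2 min reading (ex 485/em 525 nm). Max-minus-min fluorescence normalised to 10 µM ionomycin, rescaled 0–100. Constrained four-parameter fit; EC50 per experiment; four independent experiments, triplicate.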

In a further test the target is T2, P2X1 receptor F188L (Homo sapiens, UniProt P51575, F188L).
T2 sequence (P51575 1-399 F188L): T1 sequence (P51575 1-399 E122A) with A122E, F188L
Briefly: Calcium ion influx assay. The test is classed as cell-based. The settings on record: maximal α,β-methylene ATP.

The next test has as its target T3, P2X1 receptor R139P (Homo sapiens, UniProt P51575, R139P).
T3 sequence (P51575 1-399 R139P): T1 sequence (P51575 1-399 E122A) with A122E, R139P
The test can be described thus: Calcium ion influx assay. The test is classed as cell-based. The settings on record: maximal α,β-methylene ATP.

The next test has as its target T4, P2X1 receptor R139A (Homo sapiens, UniProt P51575, R139A).
T4 sequence (P51575 1-399 R139A): T1 sequence (P51575 1-399 E122A) with A122E, R139A
The test can be described thus: Saturation radioligand binding with [3H]-α,β-methylene ATP. In outline: (§1)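 Whole HEK293 Flp-In T-REx cells stably expressing receptor, tetracycline-induced (150 ng/ml, 2 days), 15,000 cells/well, washed in HEPES binding buffer pH 7.4 with Ca2+/Mg2+. Increasing [3H]-α,β-methylene ATP added, 3 h room temperature with gentle agitation; non-specific binding with 10 μM ATP. Ice-cold 0.9% NaCl washes, scintillation counting (CCPM). Specific binding fitted one-site; values above 300 nM termed not defined.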

The next test has as its target T5, P2X1 receptor M214A (Homo sapiens, UniProt P51575, M214A).
T5 sequence (P51575 1-399 M214A): T1 sequence (P51575 1-399 E122A) with A122E, M214A
Briefly: Saturation radioligand binding with [3H]-α,β-methylene ATP.

For a further test, the target named is T6, P2X1 receptor K136W (Homo sapiens, UniProt P51575, K136W).
T6 sequence (P51575 1-399 K136W): T1 sequence (P51575 1-399 E122A) with A122E, K136W
Briefly: Saturation radioligand binding with [3H]-α,β-methylene ATP. In outline: as §1

As for `Nc1ncnc2c1ncn2[C@@H]1O[C@H](COP(=O)(O)CP(=O)(O)OP(=O)(O)O)[C@@H](O)[C@H]1O` [α,β-methylene ATP], the “fold decrease in potency compared to WT-P2X1” value on P2X1 receptor E122A is reported as 18.5 fold. At P2X1 receptor F188L, the “time to achieve 50% decay, times WT-P2X1” value is recorded as “approximately 1.5 times”. For the same compound, the “desensitisation rate compared to WT-P2X1” value at P2X1 receptor R139P was “significantly slowed the desensitisation rate”. The “fold decrease in affinity compared to WT-P2X1” value on P2X1 receptor R139A is on record as 6 fold. Also, the “binding affinity compared to WT-P2X1” value is “beyond the threshold that could be accurately measured” on P2X1 receptor M214A and “similar” at P2X1 receptor K136W.
